Assay outcomes (PubChem)
Hits are enriched below; roughly 3.7% of the tested compounds scored in any of these assays.
KCNQ1 inh – blocks the human KCNQ1 potassium channel; B-score at 10 µM; 1.3% of 310,000 active; CHO-K1 KCNQ1, FluxOR thallium flux fluorescence; hits give high values; P51787;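 active = compounds whose thallium flux B-score, printed positive for inhibition, exceeds three library SD while starting fluorescence stays within three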;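 note: channel opened by potassium depolarization with thallium stimulus after 20 min compound exposure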
Target sequence (P51787 whole entry, looked up): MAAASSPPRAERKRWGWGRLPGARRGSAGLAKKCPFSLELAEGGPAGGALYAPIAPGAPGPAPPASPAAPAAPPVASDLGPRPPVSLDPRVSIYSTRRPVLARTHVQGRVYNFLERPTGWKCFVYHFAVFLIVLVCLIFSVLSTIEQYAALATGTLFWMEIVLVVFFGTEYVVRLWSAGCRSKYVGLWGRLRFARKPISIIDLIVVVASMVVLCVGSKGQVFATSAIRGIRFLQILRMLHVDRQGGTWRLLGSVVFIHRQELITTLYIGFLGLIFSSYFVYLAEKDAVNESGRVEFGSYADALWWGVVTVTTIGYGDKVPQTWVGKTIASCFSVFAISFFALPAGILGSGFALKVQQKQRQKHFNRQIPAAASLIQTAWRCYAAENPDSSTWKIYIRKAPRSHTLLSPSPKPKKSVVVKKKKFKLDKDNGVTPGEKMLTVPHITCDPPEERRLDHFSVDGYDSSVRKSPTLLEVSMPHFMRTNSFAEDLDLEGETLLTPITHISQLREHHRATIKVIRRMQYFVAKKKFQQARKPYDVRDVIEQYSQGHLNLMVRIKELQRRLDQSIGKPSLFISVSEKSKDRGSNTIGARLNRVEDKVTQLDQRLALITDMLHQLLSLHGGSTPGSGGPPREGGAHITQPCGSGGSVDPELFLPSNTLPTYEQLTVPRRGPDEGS
KCNQ1 act – potentiators or activators of human KCNQ1 potassium channel. CHO-K1 KCNQ1, thallium flux FluxOR fluorescence; hits give high values. P51787. AID 2648. 0.35% of 310,000 active. B-score at 10 µM;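 active = fluorescence ratio B-score, a plate-corrected score, at least three library SD, with initial intensity B-score within 5 SD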
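assay system = CHO-K1 cells stably expressing KCNQ1 | medium = assay buffer, equal DMSO in all wells | timing = 37 °C overnight plating, 90-min dark dye load, 20-min compound pretreatment | measured by = kinetic FluxOR thallium fluorescence, 10-s 1-Hz baseline, 110-s post-stimulus read | measure = fluorescence change relative to baseline, converted to B score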
KCNK3 inh – human KCNK3 channel inhibition, primary screen | B-score at 10 µM | 0.84% of 340,000 active | CHO-KCNK3 thallium flux, FluxOR fluorescence; hits give low values;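 active = B-score under library mean minus 4 SD, starting fluorescence ratio at most library mean plus 5 SD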;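 note: more negative B-score means stronger inhibition of thallium flux through KCNK3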
Kir21 inh – blocks the mouse Kir2.1 inward-rectifier potassium channel | P35561 | HEK293-Kir2.1, FluxOR thallium flux fluorescence; hits give low values | B-score at 10 µM | 0.85% of 310,000 active;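 active = fluorescence ratio B-score at or below minus 3 SD of library scores, with starting-brightness B-score within 2 SD, cut at about -4.2 in these data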;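 note: channel flux triggered by added potassium and thallium sulfate stimulus; B-score of peak minus minimum fluorescence over baseline after thallium stimulus; more negative B-score means stronger Kir2.1 block with less thallium influx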
hERG protect – shields human hERG channel from block by proarrhythmic agents | Q12809 | activation (rescue from dofetilide block), less the hit threshold, % at 10 µM | 0.51% of 310,000 active | CHO-hERG, FluxOR thallium flux, dofetilide IC70 present;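 active = activation above the mean of controls blocked by dofetilide plus 5 SD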;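 note: thallium influx through hERG after potassium depolarization seen as dye fluorescence rise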
KCNK9 inh – blocks the human KCNK9 two-pore domain potassium channel. Q9NPC2. HEK293 KCNK9, FluxOR thallium flux fluorescence; hits give low values. B-score at 10 µM. 1.2% of 310,000 active. AID 488922;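 active = ratio B-score over 3 SD below the library mean, with starting fluorescence within 5 SD of its mean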;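 note: negative B-score means less thallium flux so channel inhibition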
Numbers stand for hits; . = inactive; / = not tested or not shown.

SMILES | KCNQ1 inh | KCNQ1 act | KCNK3 inh | Kir21 inh | hERG protect | KCNK9 inh
COc1ccc2c(c1)sc(N)[n+]2Cc1cc(C)cc2cccnc12 | . | . | . | -4.5 | . | .
O=C(Nc1ccc(Cl)c(Cl)c1)c1ccc(Cl)c(Cl)c1 | 7 | . | . | . | . | .
O=C(NCCOc1ccccc1)C1CCC(=O)N(C2CCCCCC2)C1 (stereo not drawn) | . | . | . | . | . | .
CC(=O)Nc1ccc(-n2c(C)nc(=O)c(-c3ccccc3)c2C)cc1 | . | . | . | . | 4.7 | .
COc1ccc(N2CCN(C(=O)COC(=O)CCc3ccccc3)CC2)cc1 | / | / | . | / | / | /
Cc1ccc(NC(=O)CC(O)(C(F)(F)F)C(F)(F)F)c(Br)c1 | 6 | . | . | . | . | .
CCOC(=O)c1cc(-c2ccccc2)nc2nc(N(CC)CC)sc12 | . | . | . | . | . | .
Fc1cc(Br)ccc1Nc1nc2ccccc2n2nnnc12 | . | . | . | . | . | .
CN1CCCC(OC(=O)c2ccc(C#N)cc2)C1 (stereo not drawn) | . | . | . | . | . | .
CCCCn1nc(C(=O)Nc2ccc3c(c2)OCO3)c2ccccc2c1=O | / | / | -10.2 | / | / | /
COc1ccc(Cl)cc1NS(=O)(=O)c1ccc(OC)c(OC)c1 | . | . | . | -8.2 | . | .
CC(O)C1CCC2C3CCC4CC(O)CCC4(C)C3C(=O)CC12C (stereo not drawn) | / | / | . | / | / | /
COc1ccc(CC(=O)Nc2nc(-c3cc(OC)ccc3OC)cs2)cc1 | . | . | . | . | . | .
COc1cccc(CNCc2ccc(OC)cc2OC)c1 | . | . | . | . | . | .
CCOC(=O)N1CCC(N2Cc3cccc(C(=O)NCc4ccccn4)c3C2=O)CC1 | . | . | . | . | . | .
N#Cc1ccc(OCCN2CCc3ccccc3C2)cc1 | . | . | . | . | . | .
CC1Cc2ccccc2N1S(=O)(=O)c1cccc(C(=O)N2CCCCC2)c1 (stereo not drawn) | / | / | . | / | / | /
CC(=O)CC(=O)Nc1ncc(C(F)(F)F)cc1Cl | . | . | . | . | . | .
Cc1onc(-c2ccccc2)c1-c1csc(N/N=C/c2ccccc2Cl)n1 | 9 | . | . | . | . | .
N#Cc1cc([N+](=O)[O-])c(-n2nnc3ccccc32)c([N+](=O)[O-])c1 | 8 | . | . | . | . | .
COC(C(=O)N/N=C(\C)c1ccc(C)cc1)c1ccccc1 (stereo not drawn) | . | . | . | . | . | .
COc1ccc(Br)cc1CNC(C)c1ccccc1 (stereo not drawn) | . | . | . | -4.4 | . | .
COC(=O)c1nn(C23CC4CC(CC(C4)C2)C3)c2c1C(=O)N(c1ccc(Br)cc1)C2=O | 6 | . | . | . | . | .
CCOC(=O)/C(C)=N/NC(=O)c1cccc([N+](=O)[O-])c1 | . | . | . | . | 12 | .
CCCCSC1=C(C#N)C(c2ccccc2C)CC(=O)N1 (stereo not drawn) | . | . | . | . | . | .
SMILES | KCNQ1 inh | KCNQ1 act | KCNK3 inh | Kir21 inh | hERG protect | KCNK9 inh
CCC(=O)N1c2ccc(S(=O)(=O)NCCc3ccccc3)cc2CC1C (stereo not drawn) | . | . | . | . | . | .
COc1ccc(CCNC(=O)CSc2nn(-c3ccccc3)c(=S)s2)cc1OC | . | . | . | -6.6 | . | .
C=CCNC(=O)c1ccc(N(Cc2ccc(Cl)cc2)S(C)(=O)=O)cc1 | . | . | . | . | . | .
CCNc1nc(NCC)n2c(SCC(=O)Nc3ccc(F)cc3)nnc2n1 | . | . | . | . | . | .
COC(=O)CCC(=O)N1CCCC(C(=O)c2ccc(Cl)cc2C)C1 (stereo not drawn) | . | . | . | . | . | .
CCn1c(C)nc2cc(-c3nnc(-c4c(-c5ccccc5)noc4C)o3)ccc21 | . | . | . | . | 34 | .
O=c1ccc(-c2ccc(S(=O)(=O)NCC3CCN(Cc4ccccc4F)CC3)s2)n[nH]1 | . | . | . | . | . | .
CC(=O)c1cccc(NC(=S)NC(=O)c2cccc(C)c2)c1 | . | . | . | . | . | .
CCc1ccc2[nH]c(=O)c(CN(CCCN3CCOCC3)C(=O)Nc3ccc(Cl)cc3)cc2c1 | . | . | . | . | . | .
C(C#CCCCCCCCCC[n+]1ccccc1)#CCCCCCCCCC[n+]1ccccc1 | . | . | . | -15 | . | .
NS(=O)(=O)c1ccc(NC(=O)CSc2nc3c(cnn3-c3ccccn3)c(=O)[nH]2)cc1 | / | / | . | / | / | /
O=C(CNCc1ccccc1)Nc1ccc(Oc2ccccc2)cc1 | . | . | . | -9.5 | . | .
COc1cc(C(=O)NCCNC(=O)C2CCCNC2=O)cc(OC)c1OC (stereo not drawn) | . | . | . | . | . | .
COc1ccccc1-c1cn[nH]c1-c1ccc(OCc2ccc(F)cc2)cc1O | 6 | . | . | . | . | .
CC(C)OC(=O)c1ccccc1C(=O)c1ccc(N)c([N+](=O)[O-])c1 | . | . | . | -5.29 | . | .
COc1ccccc1CNCc1cccc(Oc2ccccc2)c1 | . | 8 | . | -8.8 | . | .
CN1/C(=C\C=N\NC(=O)c2ccccc2Br)C(C)(C)c2ccccc21 | 9 | . | . | . | . | .
CCn1c2ccccc2c2cc(/C=N/NC(=O)c3ccccc3)ccc21 | . | . | . | . | 6.4 | .
CCOC(=O)c1c(C)n(C)c2ccc(O)c(CN3CCN(C)CC3)c12 | . | . | . | . | . | .
Oc1ccccc1-c1cc(C(F)(F)C(F)F)nc(-c2ccccc2)n1 | . | . | . | . | . | .
COc1ccccc1CNC(=O)C/C(C)=N/NC(=O)COc1ccc(C)cc1Br | . | . | . | . | . | .
CCOc1cc(CNCc2ccccc2)ccc1OCc1ccc(Cl)cc1 | 7 | . | . | . | . | .
COC(=O)/C(=C/c1cn(C(C)=O)c2ccccc12)[N+](=O)[O-] | / | / | . | / | / | /
CCOC(=O)N1CCN(c2ncnc3scc(-c4ccc(Cl)cc4)c23)CC1 | . | . | . | . | . | .
CCOC(=O)C1=C(C)N(CC)C(=S)NC1c1ccc(Cl)cc1 (stereo not drawn) | . | . | . | -7.1 | . | .
Cc1ccc(-n2ncc3c(NNC(=O)c4cccs4)ncnc32)cc1 | . | . | . | . | 5.7 | .
CCN1/C(=C/C(C)=C/c2sc3ccccc3[n+]2CC)Sc2ccccc21 | . | . | -14.7 | . | . | .
Cc1c(Cl)cccc1NC(=S)N1CCCN(Cc2ccc(F)cc2)C1 | . | . | . | -6.2 | . | .
Cc1nnc(SCC(=O)Nc2ccc(S(=O)(=O)N3CCCC3)cc2)n1N | . | . | . | . | 35.5 | .
